Assay results from ChEMBL document CHEMBL1275590, “Novel arylimidamides for treatment of visceral leishmaniasis” (Antimicrob Agents Chemother, 2010).
Active and inactive are the calls of the source. The rule behind the calls is not given here.

Assays:
[1] = Half life in golden Syrian hamster liver microsomes by HPLC-MS/MS analysis in presence of 0.1 uM NADPH; type: ADME, Mesocricetus auratus, Microsome
Outline: (§1)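 Pooled liver microsomes with NADPH. Substrate at final 0.1, 1.0 and 10 μM with 0.5% DMSO, incubated up to 60 min at 37°C. Reactions were stopped with 7:1 methanol-water containing 0.1% TFA and 30 nM internal standard. Remaining substrate was measured by HPLC-MS/MS, and t1/2 came from a one-phase exponential decay fit.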

Mus musculus [2] = test: Hepatotoxicity in BALB/c mouse assessed as AST level in serum at 20 mg/kg/day, iv administered for five days (Rvb= 65 U/L); type: toxicity, organism-based; design: route intravenous; conditions: in vivo
Mus musculus [3] = test: Renal toxicity in BALB/c mouse assessed as phosphorus level in serum at 20 mg/kg/day, iv administered for five days (Rvb= 6.1 mg/dl); type: organism-based; design: route intravenous; conditions: in vivo
Outline: (§2)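 Female BALB/c mice (n = 5 per dose), dosed once daily for 5 consecutive days p.o. (20 ml/kg) or i.v. (10 ml/kg) with compound in sterile water, prepared fresh daily under yellow light. Vehicle controls n = 5 per route. Clinical observations, body weights, serum chemistry and hematology on day 6 before necropsy; histopathology of formalin-fixed tissues. Chemistry analysed by one-way ANOVA with Dunnett's posttest.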

Mus musculus [4] = test: Hepatotoxicity in BALB/c mouse assessed as AST level in serum at 5 mg/kg/day, iv administered for five days (Rvb= 65 U/L); type: toxicity, organism-based; design: route intravenous; conditions: in vivo
Mus musculus [5] = test: Hepatotoxicity in BALB/c mouse assessed as ALT level in serum at 5 mg/kg/day, iv administered for five days (Rvb= 34 U/L); type: toxicity, organism-based; design: route intravenous; conditions: in vivo
Mus musculus [6] = test: Renal toxicity in BALB/c mouse assessed as blood urea nitrogen level in serum at 20 mg/kg/day, iv administered for five days (Rvb= 20 mg/dl); type: organism-based; design: route intravenous; conditions: in vivo; outline: as §2
[7] = Half life in golden Syrian hamster liver microsome by HPLC-MS/MS analysis in presence of 10 uM NADPH; type: ADME, Mesocricetus auratus; conditions: liver microsomes; outline: as §1
[8] = Half life in mouse liver microsome by HPLC-MS/MS analysis in presence of 10 uM NADPH; type: ADME; conditions: liver microsomes
Outline: (§3)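 Pooled liver microsomes (human, mouse, rat) with NADPH. Substrate added from DMSO to final 0.1, 1.0 or 10 μM, with 0.5% (vol/vol) organic solvent. Incubated at 37°C for up to 60 min. Stopped with 2 volumes of 7:1 methanol-water containing 0.1% TFA and 30 nM internal standard, then centrifuged. Remaining substrate was measured by HPLC-MS/MS, and t1/2 was obtained by one-phase exponential decay fit (t1/2 = 0.693/k).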

Leishmania donovani [9] = test: Antileishmanial activity against Leishmania donovani axenic amastigotes; type: functional, organism-based
Leishmania donovani [10] = test: Antileishmanial activity against antimony resistant Leishmania donovani MC8-R infected in mouse J774 macrophage; type: functional, organism-based
Mus musculus [11] = test: Renal toxicity in BALB/c mouse assessed as phosphorus level in serum at 50 mg/kg/day, po administered for five days (Rvb= 5.3 mg/dl); type: organism-based; design: route oral; conditions: in vivo; outline: as §2
[12] = Half life in rat liver microsome by HPLC-MS/MS analysis in presence of 1 uM NADPH; type: ADME; conditions: liver microsomes; outline: as §3
Leishmania donovani [13] = test: Antileishmanial activity against antimony resistant Leishmania donovani MC4-R infected in mouse J774 macrophage; type: functional, organism-based
[14] = Cmax in Swiss Webster mouse at 1 mg/kg, iv by HPLC-MS/MS analysis; type: ADME, organism-based; design: dose 1 mg/kg, route intravenous; conditions: in vivo
Outline: (§4)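 Male Swiss Webster mice, n = 3 per time point. For i.v., the compound was dissolved in sterile water, diluted 1:1 with 2× saline, and given as a tail-vein bolus over ~10–20 s. For p.o., it was given by gavage in sterile water. Dose volume was 5 ml/kg. Terminal plasma was taken from 5 min to 72 h and measured by HPLC-MS/MS (calibration 2.5–10,000 nM). Parameters came from noncompartmental analysis.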

Mus musculus [15] = test: Hepatotoxicity in BALB/c mouse assessed as ALT level in serum at 20 mg/kg/day, iv administered for five days (Rvb= 34 U/L); type: toxicity, organism-based; design: route intravenous; conditions: in vivo
Leishmania amazonensis = test: Antileishmanial activity against intracellular Leishmania amazonensis amastigotes; type: functional, organism-based
Leishmania donovani [16] = test: Antileishmanial activity against Leishmania donovani promastigotes in ip dosed BALB/c mouse assessed as inhibition of liver parasitemia; type: functional, organism-based
Outline: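 Murine VL model in L. donovani-infected mice. Compounds were dissolved in water and given i.p. or p.o. once daily for 5 days (4 days for one i.p. regimen). Liver parasitemia was compared with untreated controls by unpaired Student's t test, P ≤ 0.05.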

[17] = AUC (0 to infinity) in Swiss Webster mouse at 1 mg/kg, iv by HPLC-MS/MS analysis; type: ADME, organism-based; design: time infinity, dose 1 mg/kg, route intravenous; conditions: plasma; outline: as §4
Mus musculus [18] = test: Renal toxicity in BALB/c mouse assessed as blood urea nitrogen level in serum at 5 mg/kg/day, iv administered for five days (Rvb= 20 mg/dl); type: organism-based; design: route intravenous; conditions: in vivo; outline: as §2
Leishmania donovani [19] = test: Antileishmanial activity against […] Leishmania donovani AG83-S infected in mouse J774 macrophage; type: functional, organism-based
Mus musculus [20] = test: Renal toxicity in BALB/c mouse assessed as blood urea nitrogen level in serum at 25 mg/kg/day, po administered for five days (Rvb= 29 mg/dl); type: organism-based; design: route oral; conditions: in vivo; outline: as §2
Mus musculus [21] = test: Hepatotoxicity in BALB/c mouse assessed as phosphorus level in serum at 25 mg/kg/day, po administered for five days (Rvb= 5.3 mg/dl); type: toxicity, organism-based; design: route oral; conditions: in vivo
Mus musculus [22] = test: Hepatotoxicity in BALB/c mouse assessed as alkaline phosphatase level in serum at 50 mg/kg/day, po administered for five days (Rvb= 129 U/L); type: toxicity, organism-based; design: route oral; conditions: in vivo
[23] = Half life in human liver microsome by HPLC-MS/MS analysis in presence of 1 uM NADPH; type: ADME; conditions: liver microsomes; outline: as §1
Leishmania donovani [24] = test: Antileishmanial activity against intracellular Leishmania donovani LV82 amastigotes; type: functional, organism-based
Outline: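 CD-1 mouse peritoneal macrophages, 5 × 10^4 cells/well in RPMI 1640 + 10% heat-inactivated FBS, adhered overnight. Infected overnight with stationary-phase LV82 promastigotes (5:1 parasite:macrophage), 37°C, 5% CO2. Medium then replaced with compound or vehicle for 72 h at 37°C. Methanol-fixed, Giemsa-stained; % infected macrophages counted at ×1,000. IC50 by four-parameter logistic nonlinear regression.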

[25] = Volume of distribution in Swiss Webster mouse at 1 mg/kg, iv by HPLC-MS/MS analysis; type: ADME, organism-based; design: dose 1 mg/kg, route intravenous; conditions: in vivo
Outline: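 Male Swiss Webster mice (n = 3 per time point), single dose by oral gavage (sterile water solution) or tail-vein bolus i.v. (water diluted 1:1 with 2× saline, over ~10–20 s); dose volume 5 ml/kg. Terminal blood sampled from 5 min to 72 h postdose; plasma quantified by HPLC-MS/MS (positive-ion SRM). Noncompartmental analysis gave Cmax, Tmax, AUC0-∞, CL, Vss; bioavailability from p.o. versus i.v. exposure.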

Mus musculus [26] = test: Hepatotoxicity in BALB/c mouse assessed as ALT level in serum at 25 mg/kg/day, po administered for five days (Rvb= 36 U/L); type: toxicity, organism-based; design: route oral; conditions: in vivo
Mus musculus [27] = test: Renal toxicity in BALB/c mouse assessed as blood urea nitrogen level in serum at 50 mg/kg/day, po administered for five days (Rvb= 29 mg/dl); type: organism-based; design: route oral; conditions: in vivo; outline: as §2
[28] = Half life in mouse liver microsome by HPLC-MS/MS analysis in presence of 1 uM NADPH; type: ADME; conditions: liver microsomes; outline: as §3

Compound `CCOc1cc(NC(=N)c2ccccn2)ccc1-c1ccc(-c2ccc(NC(=N)c3ccccn3)cc2OCC)o1` has a half-life [1] of 1.25 h, an Activity (Mus musculus [2]) of 89 U/L and an Activity (Mus musculus [3]) of 7.3 mg/dL. For the same compound, the Activity (Mus musculus [4]) was 80 U/L, the Activity (Mus musculus [5]) was 43 U/L and the Activity (Mus musculus [6]) was 27 mg/dL. The half-life [7] was > 2 h, the half-life [8] was > 2 h and the IC50 (Leishmania donovani [9]) was 500 nM. The IC50 (Leishmania donovani [10]) was 160 nM, the Activity (Mus musculus [11]) was 7.2 mg/dL and the half-life [12] was > 2 h. It also gave an IC50 (Leishmania donovani [13]) of 150 nM, a Cmax [14] of 370 nM and an Activity (Mus musculus [15]) of 57 U/L. For the same compound, the IC50 (Leishmania amazonensis) was 120 nM, the Activity (Leishmania donovani [16]) was “Active” and the AUC(0-inf) [17] was 0.56 µM·h. For the same compound, the Activity (Mus musculus [18]) was 18 mg/dL, the IC50 (Leishmania donovani [19]) was 130 nM and the Activity (Mus musculus [20]) was 29 mg/dL. For the same compound, the Activity (Mus musculus [21]) was 6.9 mg/dL, the Activity (Mus musculus [22]) was 130 U/L and the half-life [23] was > 2 h. The IC50 (Leishmania donovani [24]) was 18 nM, the Vd [25] was 36 L/kg and the Activity (Mus musculus [26]) was 31 U/L. For the same compound, the Activity (Mus musculus [27]) was 27 mg/dL and the half-life [28] was 0.783 h.

`CC(C)Oc1cc(NC(=N)c2ccccn2)ccc1-c1ccc(-c2ccc(NC(=N)c3ccccn3)cc2OC(C)C)o1` showed a half-life [1] of 0.65 h, an Activity (Mus musculus [2]) of 76 U/L and an Activity (Mus musculus [3]) of 6.5 mg/dL. The Activity (Mus musculus [4]) was 76 U/L, the Activity (Mus musculus [5]) was 36 U/L and the Activity (Mus musculus [6]) was 26 mg/dL. The half-life [7] was > 2 h, the half-life [8] was > 2 h and the IC50 (Leishmania donovani [9]) was 500 nM. For the same compound, the IC50 (Leishmania donovani [10]) was 64 nM, the Activity (Mus musculus [11]) was 8.3 mg/dL and the half-life [12] was > 2 h. It also gave an IC50 (Leishmania donovani [13]) of 76 nM, a Cmax [14] of 1090 nM and an Activity (Mus musculus [15]) of 50 U/L. The IC50 (Leishmania amazonensis) was 87 nM, the Activity (Leishmania donovani [16]) was “Active” and the AUC(0-inf) [17] was 2.53 µM·h. For the same compound, the Activity (Mus musculus [18]) was 19 mg/dL, the IC50 (Leishmania donovani [19]) was 90 nM and the Activity (Mus musculus [20]) was 27 mg/dL. For the same compound, the Activity (Mus musculus [21]) was 7 mg/dL, the Activity (Mus musculus [22]) was 123 U/L and the half-life [23] was > 2 h. It also gave an IC50 (Leishmania donovani [24]) of 36 nM, a Vd [25] of 14 L/kg and an Activity (Mus musculus [26]) of 44 U/L. The Activity (Mus musculus [27]) was 25 mg/dL and the half-life [28] was > 2 h.
